Assay results: ChEMBL document CHEMBL4145560, “Conformationally Constrained Cinnolinone Nucleoside Analogues as Siderophore Biosynthesis Inhibitors for Tuberculosis” (ACS Med Chem Lett, 2018)
Calls of active or inactive are those of the source. The calls are words filed in the database; no cut-off is given here.

Experiments:
[1] = system: Mycobacterium tuberculosis; experiment: Antimycobacterial activity against Mycobacterium tuberculosis H37Rv in glycerol alanine salts medium without ferric ammonium citrate at pH 6.6 after 10 to 14 days in presence of 12.5 uM salicylate by broth microdilution method; assay type: functional
Summary of the method: (§1)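 MIC against M. tuberculosis in iron-deficient GAST medium supplemented with salicylate at 0, 0.2, 0.78, 3.1 or 12.5 μM. Salicylate was added to the growth medium to test antagonism of whole-cell activity.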

[2] = Cytotoxicity against African green monkey Vero cells assessed as reduction in cell viability; assay type: cell-based; settings: chlorocebus sabaeus
Summary of the method: (§2)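 Viability of mammalian Vero and HepG2 cell lines tested up to a highest concentration of 200 μM.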

[3] = system: Mycobacterium tuberculosis; experiment: Antimycobacterial activity against Mycobacterium tuberculosis H37Rv in glycerol alanine salts medium without ferric ammonium citrate at pH 6.6 after 10 to 14 days by broth microdilution method; assay type: functional
Summary of the method: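 M. tuberculosis H37Rv grown in glycerol-alanine-salts medium at pH 6.6, with no ferric ammonium citrate or other added iron. MIC taken as the concentration inhibiting 99% of growth.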

[4] = Cytotoxicity against human HepG2 cells assessed as reduction in cell viability; assay type: cell-based; summary of the method: as §2
[5] = target: T1, Salicyl-AMP ligase / salicyl-S-ArCP synthetase (Mycobacterium tuberculosis, UniProt P71716); experiment: Inhibition of Mycobacterium tuberculosis recombinant salicylate ligase MbtA expressed in Escherichia coli using salicylic acid as substrate after 20 mins by [32P]PPi-ATP exchange based scintillation counting analysis; settings: read-out: Ki(app)
T1 sequence (P71716 whole entry): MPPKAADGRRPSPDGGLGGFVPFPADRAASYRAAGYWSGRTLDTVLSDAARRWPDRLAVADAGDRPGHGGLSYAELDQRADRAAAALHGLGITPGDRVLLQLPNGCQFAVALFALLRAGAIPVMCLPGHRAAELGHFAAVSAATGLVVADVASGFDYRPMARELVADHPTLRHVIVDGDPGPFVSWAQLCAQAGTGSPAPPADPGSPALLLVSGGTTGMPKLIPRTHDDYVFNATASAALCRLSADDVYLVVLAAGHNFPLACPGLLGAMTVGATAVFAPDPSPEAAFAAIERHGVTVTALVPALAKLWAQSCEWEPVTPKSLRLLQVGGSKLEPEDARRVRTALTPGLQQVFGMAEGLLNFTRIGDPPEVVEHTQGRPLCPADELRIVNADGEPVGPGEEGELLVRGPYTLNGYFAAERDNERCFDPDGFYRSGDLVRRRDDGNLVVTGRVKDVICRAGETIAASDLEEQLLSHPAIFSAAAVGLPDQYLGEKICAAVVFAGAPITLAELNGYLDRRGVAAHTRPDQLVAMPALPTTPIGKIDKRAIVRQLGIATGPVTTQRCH
Summary of the method: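 Recombinant MbtA (7 nM) in a [32P]PPi-ATP exchange assay under initial-velocity conditions at pH 8.0. Substrates were 10 mM ATP, 250 μM salicylic acid and 1 mM PPi. Concentration–response data were fitted to the Morrison tight-binding equation to give apparent Ki.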

[6] = system: Mycobacterium tuberculosis; experiment: Antimycobacterial activity against Mycobacterium tuberculosis H37Rv in glycerol alanine salts medium without ferric ammonium citrate at pH 6.6 after 10 to 14 days in presence of 0.2 to 3.1 uM salicylate by broth microdilution method; assay type: functional, organism-based; summary of the method: as §1
[7] = target: T2, Salicyl-AMP ligase / salicyl-S-ArCP synthetase (Mycobacterium tuberculosis) (UniProt P71716); experiment: Inhibition of salicylate ligase MbtA in Mycobacterium tuberculosis H37Rv in iron-free GAST medium assessed as reduction in cell-wall associated lipophilic mycobactin-T production at pH 7.4 at 5 times MIC after 70 hrs by LC-MS/MS method relative to control
T2 sequence (whole entry): T1 sequence (P71716 whole entry)
Summary of the method: (§3)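 M. tuberculosis grown in iron-deficient GAST medium from an initial OD650 of 0.2, with or without inhibitor at 5 × MIC, for 27 and 70 h. Mycobactin-T (cell-wall associated) and carboxymycobactin (secreted plus cell-wall associated) quantified by LC–MS/MS in MRM mode against synthetic standards. Values normalized to cell density.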

[8] = AUC (0 to 8 hrs) in Sprague-Dawley rat at 25 mg/kg, po administered as single dose via gavage by LC-MS/MS method; assay type: ADME, organism-based; design: time < 8 hr, dose 25 mg/kg, route oral; settings: in vivo
Summary of the method: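 Female Sprague–Dawley rats (n = 3), single oral dose 25 mg/kg. Plasma levels at time points measured by LC–MS/MS. AUC over 0–8 h, reported as mean ± SD.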

[9] = target: T2, Salicyl-AMP ligase / salicyl-S-ArCP synthetase (Mycobacterium tuberculosis); experiment: Inhibition of salicylate ligase MbtA in Mycobacterium tuberculosis H37Rv in iron-free GAST medium assessed as reduction in cell-wall associated lipophilic mycobactin-T production at pH 7.4 at 5 times MIC after 27 hrs by LC-MS/MS method relative to control; summary of the method: as §3
[10] = Clearance in Sprague-Dawley rat at 2.5 mg/kg, iv administered as single dose via bolus injection by LC-MS/MS method; assay type: ADME, organism-based; settings: in vivo
Summary of the method: (§4)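 Female Sprague–Dawley rats (n = 3), single i.v. dose 2.5 mg/kg. Plasma concentrations at several time points by LC–MS/MS. AUC taken over 0–8 h. Clearance, volume of distribution and half-life derived from the i.v. curve, with elimination monoexponential. Reported as mean ± SD.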

[11] = Volume of distribution at steady state in Sprague-Dawley rat at 2.5 mg/kg, iv administered as single dose via bolus injection by LC-MS/MS method; assay type: ADME, organism-based; settings: in vivo, read-out: Vdss; summary of the method: as §4
[12] = Elimination half life in Sprague-Dawley rat at 2.5 mg/kg, iv administered as single dose via bolus injection by LC-MS/MS method; assay type: ADME, organism-based; settings: in vivo, read-out: beta t1/2; summary of the method: as §4
[13] = Oral bioavailability in Sprague-Dawley rat at 25 mg/kg administered as single dose via gavage by LC-MS/MS method; assay type: ADME, organism-based; settings: in vivo
Summary of the method: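 Oral bioavailability (F) in female Sprague–Dawley rats (n = 3), calculated by comparing AUC0–8h after a single 25 mg/kg p.o. dose with AUC0–8h after a 2.5 mg/kg i.v. dose. Plasma levels measured by LC–MS/MS.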

[14] = AUC (0 to 8 hrs) in Sprague-Dawley rat at 2.5 mg/kg, iv administered as single dose via bolus injection by LC-MS/MS method; assay type: ADME, organism-based; design: time < 8 hr, dose 2.5 mg/kg, route intravenous; settings: in vivo; summary of the method: as §4
[15] = target: T2, Salicyl-AMP ligase / salicyl-S-ArCP synthetase (Mycobacterium tuberculosis); experiment: Inhibition of salicylate ligase MbtA in Mycobacterium tuberculosis H37Rv in iron-free GAST medium assessed as reduction in water-soluble carboxymycobactin production at pH 7.4 at 5 times MIC after 27 to 70 hrs by LC-MS/MS method relative to control; summary of the method: as §3
[16] = system: Mycobacterium tuberculosis; experiment: Antimycobacterial activity against wild type Mycobacterium tuberculosis in iron-free GAST medium at 0.04 to 10 uM after 8 days by two fold serial dilution method; assay type: functional, organism-based

SMILES	MIC [1] [µM]	CC50 [2] [µM]	MIC99 [3] [µM]	CC50 [4] [µM]	Ki [5] [µM]	Activity [6]	fold change (FC) [7]	AUC(0-t) at 8 h [8] [ng·h/mL]	fold change (FC) [9]	clearance [10] [mL/min/kg]	Vd [11] [L/kg]	half-life [12] [min]	bioavailability [13] [%]	AUC(0-t) at 8 h [14] [ng·h/mL]	fold change (FC) [15]	Activity [16]
Nc1ncnc2c1ncn2[C@@H]1O[C@H](CNS(=O)(=O)c2n[nH]c3ccc(F)cc3c2=O)[C@@H](O)[C@H]1O	≥ 50	> 200	4.7	> 200	0.0209	inactive	–	–	–	–	–	–	–	–	–	–
Nc1ncnc2c1ncn2[C@@H]1O[C@H](CNS(=O)(=O)c2noc3ccccc3c2=O)[C@@H](O)[C@H]1O	–	> 200	> 50	> 200	> 50	–	–	–	–	–	–	–	–	–	–	–
Nc1ncnc2c1ncn2[C@@H]1O[C@H](CNS(=O)(=O)c2c[nH]c3ccccc3c2=O)[C@@H](O)[C@H]1O	–	> 200	> 50	> 200	0.12	–	–	–	–	–	–	–	–	–	–	–
CCN(CC)CC.Nc1ncnc2c1ncn2[C@@H]1O[C@H](CNS(=O)(=O)c2n[nH]c3cc(F)ccc3c2=O)[C@@H](O)[C@H]1O	≥ 50	> 200	2.3	> 200	0.0116	inactive	5	967	> 2	8.9	0.57	40	2.1	4630	1.5	–
Nc1ncnc2c1ncn2[C@@H]1O[C@H](CNS(=O)(=O)c2n[nH]c3cc(F)c(F)cc3c2=O)[C@@H](O)[C@H]1O	≥ 50	> 200	3.1	> 200	0.014	inactive	–	–	–	–	–	–	–	–	–	–
Nc1ncnc2c1ncn2[C@@H]1O[C@H](CNS(=O)(=O)c2n[nH]c3ccccc3c2=O)[C@@H](O)[C@H]1O	≥ 50	> 200	4.7	> 200	0.0144	inactive	–	–	–	–	–	–	–	–	–	–
Nc1ncnc2c1ncn2[C@@H]1O[C@H](COS(=O)(=O)NC(=O)c2ccccc2O)[C@@H](O)[C@H]1O	≥ 50	–	–	–	–	–	–	1100	–	4.9	0.079	11	< 1	8650	–	Active
